Measurements gathered from unrelated publications.
Each line is one published result; the experiments were not run side by side.
Organism: Plasmodium falciparum
Effect on: parasite growth

Compound | test | system | setting | measurement | value
COc1cc(/C=C/C(=O)C(=Cc2cccc(O)c2)C(=O)/C=C/c2ccc(O)c(OC)c2)ccc1O | – | 3D7 | blood stage | EC50 | 1150 nM
CCC1=C(CC)/C(=C/c2[nH]c(Cc3ccc(OC(F)(F)F)cc3)cc2Cc2ccc(OC(F)(F)F)cc2)N=C1c1ccc[nH]1 | SYBR Green | D6 | 72 h, blood stage | IC50 | 2040 nM
CC(C(=O)Nc1ccccc1Cl)n1ccc2ccc(-c3cnn(C)c3)cc21 (stereo not shown) | – | 3D7 | 72 h, blood stage | EC50 | 1120 nM
COc1cc(/C=C/C(=O)C(=Cc2ccc([N+](=O)[O-])cc2)C(=O)/C=C/c2ccc(O)c(OC)c2)ccc1O | – | 3D7 | blood stage | EC50 | 2770 nM
CC(C)N(c1ccc(C#N)cc1)c1ccc(NC(=O)CN(C)c2ccccc2N2CCCC2=O)c(F)c1 | – | 3D7 | 72 h, blood stage | EC50 | 44 nM
COC1=C(OC)/C(=C/c2cc(-c3ccc(OC(F)(F)F)cc3)c(C)[nH]2)N=C1c1ccc[nH]1 | SYBR Green | D6 | 72 h, blood stage | IC50 | 521 nM
CO[C@H]1C[C@H](O[C@@H]2/C(C)=C/C[C@@H]3C[C@@H](C[C@]4(CC[C@H](C)[C@@H](C5CCCCC5)O4)O3)OC(=O)[C@@H]3C=C(C)/C(=N/O)[C@H]4OC/C(=C\C=C\[C@@H]2C)[C@]43O)O[C@@H](C)[C@@H]1O | – | NF54 | blood stage | IC50 | 698 nM
CCCN(c1ccc(C)cc1)c1ccc(NC(=O)CN(C)c2ccccc2N2CCCC2=O)cc1 | – | 3D7 | 72 h, blood stage | EC50 | 10 nM
CCC1=C(CC)/C(=C/c2cc(Cc3ccc(Cl)cc3)c(C)[nH]2)N=C1c1ccc[nH]1 | SYBR Green | D6 | 72 h, blood stage | IC50 | 343 nM
COc1cc(/C=C2\CC/C(=C\c3ccc(O)c(OC)c3)C2=O)ccc1O | – | 3D7 | blood stage | EC50 | 250 nM
Cc1ccc(N(C)c2ccc(NC(=O)CN(C)c3ccccc3N3CCCC3=O)cc2)nc1 | – | 3D7 | 72 h, blood stage | EC50 | 4000 nM
COc1cc(/C=C/C(=O)C(=Cc2ccc(O)cc2)C(=O)/C=C/c2ccc(O)c(OC)c2)ccc1O | – | 3D7 | blood stage | EC50 | 4350 nM
CCOC1=CC(c2ccc[nH]2)=N/C1=C\c1cc(Cc2ccc(OC(F)(F)F)cc2)c(C)[nH]1 | SYBR Green | D6 | 72 h, blood stage | IC50 | 6.89 nM
Cc1ccc(Oc2ccc(NC(=O)CNc3ccccc3N3CCCCC3=O)cc2)cc1 | – | 3D7 | 72 h, blood stage | EC50 | 2500 nM
COC1=C(OC)/C(=C/c2[nH]c(Cc3ccc(OC(F)(F)F)cc3)cc2Cc2ccc(OC(F)(F)F)cc2)N=C1c1ccc[nH]1 | SYBR Green | D6 | 72 h, blood stage | IC50 | 85.9 nM
COc1cc(C=C(C(=O)/C=C/c2ccc(O)c(OC)c2)C(=O)/C=C/c2ccc(O)c(OC)c2)ccc1O | – | 3D7 | blood stage | EC50 | 1790 nM

Compound | test | system | setting | measurement | value
CCN(CC)CCOc1ccc2c(c1)C(=O)c1cc(OCCN(CC)CC)ccc1-2 | SYBR Green | 3D7 | blood stage | IC50 | 1540 nM
COc1cc(NC(C)CCCN)c2ncccc2c1 (stereo not shown) | – | – | 100 µM, gametocyte | inhibition | 100%
COc1cc(/C=C/C(=O)C(=Cc2ccccc2)C(=O)/C=C/c2ccc(O)c(OC)c2)ccc1O | – | 3D7 | blood stage | EC50 | 3790 nM
CO[C@H]1/C=C/O[C@@]2(C)Oc3c(C)c(O)c4c(O)c(c(/C=N/N5CCN(C6CCCC6)CC5)c(O)c4c3C2=O)NC(=O)/C(C)=C\C=C\[C@H](C)[C@H](O)[C@@H](C)[C@@H](O)[C@@H](C)[C@H](OC(C)=O)[C@@H]1C | – | NF54 | blood stage | IC50 | 240 nM
C[C@H]1Cc2c([nH]c3cc(Cl)c(F)cc23)[C@@]2(N1)C(=O)Nc1ccc(Cl)cc12 | – | 3D7 | 72 h, blood stage | EC50 | 0.7 nM
N=C(N)N/N=C/c1c(Cl)cccc1Cl | SYBR Green | 3D7 | blood stage | IC50 | 39.8 nM
Cc1nnc(-c2ccc3ccn(CC(=O)Nc4cccnc4)c3c2)o1 | – | 3D7 | 72 h, blood stage | EC50 | 4250 to 4780 nM
COc1ccnn1-c1ccccc1NCC(=O)Nc1ccc(Oc2ccc(C)cc2)cc1 | – | 3D7 | 72 h, blood stage | EC50 | > 10000 nM
CCC1=C(CC)/C(=C/c2cc(-c3ccc(OC(F)(F)F)cc3)c(C)[nH]2)N=C1c1ccc[nH]1 | SYBR Green | D6 | 72 h, blood stage | IC50 | > 2500 nM
CCN(c1ccc(C)cc1)c1ccc(NC(=O)CN(C)c2ccccc2N2CCCC2=O)cc1 | – | 3D7 | 72 h, blood stage | EC50 | 19 nM
COC1=CC(c2ccc[nH]2)=N/C1=C\c1[nH]c(-c2ccccc2)cc1-c1ccccc1 | SYBR Green | D6 | 72 h, blood stage | IC50 | 16.6 nM
Cc1ccc(Oc2ccc(NC(=O)COc3ccccc3N3CCCC3=O)cc2)cc1 | – | 3D7 | 72 h, blood stage | EC50 | 1570 nM
Cn1cc(-c2ccc3ccn(CC(=O)Nc4ccccc4Cl)c3c2)c(C(F)(F)F)n1 | – | 3D7 | 72 h, blood stage | EC50 | 46 nM
O=C(CNc1ccccc1N1CCCC1=O)Nc1ccc(Oc2ccccc2)cc1 | – | 3D7 | 72 h, blood stage | EC50 | > 10000 nM
COC1=CC(c2ccc[nH]2)=N/C1=C\c1cc(Cc2ccc(OC)cc2)c(-c2ccc(OC)cc2)[nH]1 | SYBR Green | D6 | 72 h, blood stage | IC50 | 89 nM
